Experimental data reported in ChEMBL document CHEMBL1287651, “Synthesis and in vitro antibacterial activity of fluoroquinolone derivatives containing 3-(N'-alkoxycarbamimidoyl)-4-(alkoxyimino) pyrrolidines” (2010).
Values after ≈ are worked out from the molar mass of the structure shown.

Tests used:
Assay type in all cases: functional
Enterococcus faecium [1] = assay: Antibacterial activity against Enterococcus faecium 08-7 after 18 to 24 hrs by twofold serial dilution method
Procedure, shortened: (§1)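 MIC determined by the standard twofold serial dilution method on agar media, screening against Gram-positive and Gram-negative strains. Levofloxacin and gemifloxacin were run alongside as reference drugs.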

Klebsiella pneumoniae [2] = assay: Antibacterial activity against Klebsiella pneumoniae 09-23 after 18 to 24 hrs by twofold serial dilution method; procedure, shortened: as §1
Staphylococcus aureus [3] = assay: Antibacterial activity against methicillin-resistant Staphylococcus aureus 08-1 after 18 to 24 hrs by twofold serial dilution method
Procedure, shortened: (§2)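 Standard twofold serial agar dilution method on agar media for MIC determination. Screened against representative Gram-positive and Gram-negative strains. Levofloxacin and GMFX served as control drugs.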

[4] = tested on: Staphylococcus epidermidis; assay: Antibacterial activity against methicillin-resistant Staphylococcus epidermidis 09-4 after 18 to 24 hrs by twofold serial dilution method; procedure, shortened: as §2
Enterococcus faecalis [5] = assay: Antibacterial activity against Enterococcus faecalis 08-10 after 18 to 24 hrs by twofold serial dilution method; procedure, shortened: as §1
Enterococcus faecalis [6] = assay: Antibacterial activity against Enterococcus faecalis 08-12 after 18 to 24 hrs by twofold serial dilution method; procedure, shortened: as §1
[7] = tested on: Staphylococcus epidermidis; assay: Antibacterial activity against methicillin-sensitive Staphylococcus epidermidis 09-3 after 18 to 24 hrs by twofold serial dilution method; procedure, shortened: as §2
Streptococcus pneumoniae [8] = assay: Antibacterial activity against Streptococcus pneumoniae 08-4 after 18 to 24 hrs by twofold serial dilution method; procedure, shortened: as §1
Klebsiella pneumoniae [9] = assay: Antibacterial activity against Klebsiella pneumoniae 09-21 after 18 to 24 hrs by twofold serial dilution method; procedure, shortened: as §1
[10] = tested on: Staphylococcus epidermidis; assay: Antibacterial activity against methicillin-resistant Staphylococcus epidermidis 09-3 after 18 to 24 hrs by twofold serial dilution method; procedure, shortened: as §2
Escherichia coli [11] = assay: Antibacterial activity against Escherichia coli 08-22 after 18 to 24 hrs by twofold serial dilution method; procedure, shortened: as §1
Pseudomonas aeruginosa [12] = assay: Antibacterial activity against Pseudomonas aeruginosa 09-33 after 18 to 24 hrs by twofold serial dilution method; procedure, shortened: as §1
Escherichia coli [13] = assay: Antibacterial activity against Escherichia coli 08-21 after 18 to 24 hrs by twofold serial dilution method; procedure, shortened: as §1
Pseudomonas aeruginosa [14] = assay: Antibacterial activity against Pseudomonas aeruginosa 09-32 after 18 to 24 hrs by twofold serial dilution method; procedure, shortened: as §1
Staphylococcus aureus [15] = assay: Antibacterial activity against methicillin-sensitive Staphylococcus aureus 08-2 after 18 to 24 hrs by twofold serial dilution method; procedure, shortened: as §2
[16] = tested on: Staphylococcus epidermidis; assay: Antibacterial activity against methicillin-sensitive Staphylococcus epidermidis 09-6 after 18 to 24 hrs by twofold serial dilution method; procedure, shortened: as §2
[17] = tested on: Staphylococcus epidermidis; assay: Antibacterial activity against methicillin-resistant Staphylococcus epidermidis 09-2 after 18 to 24 hrs by twofold serial dilution method; procedure, shortened: as §2
Enterococcus faecium [18] = assay: Antibacterial activity against Enterococcus faecium 08-2 after 18 to 24 hrs by twofold serial dilution method; procedure, shortened: as §1
Escherichia coli [19] = assay: Antibacterial activity against Escherichia coli ATCC 25922 after 18 to 24 hrs by twofold serial dilution method; procedure, shortened: as §1
Pseudomonas aeruginosa [20] = assay: Antibacterial activity against Pseudomonas aeruginosa ATCC 27853 after 18 to 24 hrs by twofold serial dilution method; procedure, shortened: as §1
Streptococcus pneumoniae [21] = assay: Antibacterial activity against Streptococcus pneumoniae 08-2 after 18 to 24 hrs by twofold serial dilution method; procedure, shortened: as §1
Pseudomonas aeruginosa [22] = assay: Antibacterial activity against Pseudomonas aeruginosa 09-34 after 18 to 24 hrs by twofold serial dilution method; procedure, shortened: as §1
Staphylococcus aureus [23] = assay: Antibacterial activity against Staphylococcus aureus ATCC […] after 18 to 24 hrs by twofold serial dilution method; procedure, shortened: as §1
Klebsiella pneumoniae [24] = assay: Antibacterial activity against Klebsiella pneumoniae 09-22 after 18 to 24 hrs by twofold serial dilution method; procedure, shortened: as §1
Pseudomonas aeruginosa [25] = assay: Antibacterial activity against Pseudomonas aeruginosa 09-35 after 18 to 24 hrs by twofold serial dilution method; procedure, shortened: as §1

| Structure (SMILES) | MIC (Enterococcus faecium [1]) | MIC (Klebsiella pneumoniae [2]) | MIC (Staphylococcus aureus [3]) | MIC [4] | MIC (Enterococcus faecalis [5]) | MIC (Enterococcus faecalis [6]) | MIC [7] | MIC (Streptococcus pneumoniae [8]) | MIC (Klebsiella pneumoniae [9]) | MIC [10] | MIC (Escherichia coli [11]) | MIC (Pseudomonas aeruginosa [12]) | MIC (Escherichia coli [13]) | MIC (Pseudomonas aeruginosa [14]) | MIC (Staphylococcus aureus [15]) | MIC [16] | MIC [17] | MIC (Enterococcus faecium [18]) | MIC (Escherichia coli [19]) | MIC (Pseudomonas aeruginosa [20]) | further results |
| --- | --- | --- | --- | --- | --- | --- | --- | --- | --- | --- | --- | --- | --- | --- | --- | --- | --- | --- | --- | --- | --- |
| CCO/N=C1\CN(c2c(F)cc3c(=O)c(C(=O)O)cn(CC)c3c2F)CC1/C(N)=N\O (stereo not given) | > 128 µg/mL | > 128 µg/mL | 1 µg/mL (≈ 2.29 µM) | 1 µg/mL (≈ 2.29 µM) | > 128 µg/mL | > 128 µg/mL | 0.125 µg/mL (≈ 0.286 µM) | > 128 µg/mL | > 128 µg/mL | 0.25 µg/mL (≈ 0.572 µM) | 16 µg/mL (≈ 36.6 µM) | > 128 µg/mL | > 128 µg/mL | > 128 µg/mL | 1 µg/mL (≈ 2.29 µM) | 0.125 µg/mL (≈ 0.286 µM) | 1 µg/mL (≈ 2.29 µM) | > 128 µg/mL | > 128 µg/mL | > 128 µg/mL | MIC (Streptococcus pneumoniae [21]): 16 µg/mL (≈ 36.6 µM); MIC (Pseudomonas aeruginosa [22]): > 128 µg/mL; MIC (Staphylococcus aureus [23]): 1 µg/mL (≈ 2.29 µM); MIC (Klebsiella pneumoniae [24]): > 128 µg/mL; MIC (Pseudomonas aeruginosa [25]): > 128 µg/mL |
| CO/N=C1\CN(c2nc3c(cc2F)c(=O)c(C(=O)O)cn3C2CC2)CC1/C(N)=N\O (stereo not given) | > 128 µg/mL | > 128 µg/mL | 128 µg/mL (≈ 306 µM) | 2 µg/mL (≈ 4.78 µM) | > 128 µg/mL | 4 µg/mL (≈ 9.56 µM) | 128 µg/mL (≈ 306 µM) | 2 µg/mL (≈ 4.78 µM) | > 128 µg/mL | 1 µg/mL (≈ 2.39 µM) | > 128 µg/mL | 8 µg/mL (≈ 19.1 µM) | > 128 µg/mL | 8 µg/mL (≈ 19.1 µM) | 1 µg/mL (≈ 2.39 µM) | 128 µg/mL (≈ 306 µM) | 1 µg/mL (≈ 2.39 µM) | > 128 µg/mL | 128 µg/mL (≈ 306 µM) | 4 µg/mL (≈ 9.56 µM) | MIC (Streptococcus pneumoniae [21]): 2 µg/mL (≈ 4.78 µM); MIC (Pseudomonas aeruginosa [22]): 8 µg/mL (≈ 19.1 µM); MIC (Staphylococcus aureus [23]): 1 µg/mL (≈ 2.39 µM); MIC (Klebsiella pneumoniae [24]): 32 µg/mL (≈ 76.5 µM); MIC (Pseudomonas aeruginosa [25]): > 128 µg/mL |
| CCO/N=C1\CN(c2nc3c(cc2F)c(=O)c(C(=O)O)cn3C2CC2)CC1/C(N)=N\OC (stereo not given) | > 128 µg/mL | > 128 µg/mL | 0.25 µg/mL (≈ 0.56 µM) | 0.25 µg/mL (≈ 0.56 µM) | > 128 µg/mL | > 128 µg/mL | 0.25 µg/mL (≈ 0.56 µM) | 0.25 µg/mL (≈ 0.56 µM) | > 128 µg/mL | 0.125 µg/mL (≈ 0.28 µM) | > 128 µg/mL | > 128 µg/mL | > 128 µg/mL | 64 µg/mL (≈ 143 µM) | 0.25 µg/mL (≈ 0.56 µM) | 0.25 µg/mL (≈ 0.56 µM) | 128 µg/mL (≈ 287 µM) | > 128 µg/mL | > 128 µg/mL | 64 µg/mL (≈ 143 µM) | MIC (Streptococcus pneumoniae [21]): 128 µg/mL (≈ 287 µM); MIC (Pseudomonas aeruginosa [22]): > 128 µg/mL; MIC (Staphylococcus aureus [23]): 0.5 µg/mL (≈ 1.12 µM); MIC (Klebsiella pneumoniae [24]): 1 µg/mL (≈ 2.24 µM); MIC (Pseudomonas aeruginosa [25]): 64 µg/mL (≈ 143 µM) |
| CCO/N=C(/N)C1CN(c2nc3c(cc2F)c(=O)c(C(=O)O)cn3C2CC2)C/C1=N\OC (stereo not given) | > 128 µg/mL | > 128 µg/mL | 2 µg/mL (≈ 4.48 µM) | 0.125 µg/mL (≈ 0.28 µM) | > 128 µg/mL | > 128 µg/mL | 0.25 µg/mL (≈ 0.56 µM) | > 128 µg/mL | > 128 µg/mL | 0.25 µg/mL (≈ 0.56 µM) | > 128 µg/mL | > 128 µg/mL | > 128 µg/mL | > 128 µg/mL | 2 µg/mL (≈ 4.48 µM) | 0.25 µg/mL (≈ 0.56 µM) | 2 µg/mL (≈ 4.48 µM) | > 128 µg/mL | > 128 µg/mL | > 128 µg/mL | MIC (Streptococcus pneumoniae [21]): > 128 µg/mL; MIC (Pseudomonas aeruginosa [22]): > 128 µg/mL; MIC (Staphylococcus aureus [23]): 2 µg/mL (≈ 4.48 µM); MIC (Klebsiella pneumoniae [24]): 16 µg/mL (≈ 35.8 µM); MIC (Pseudomonas aeruginosa [25]): > 128 µg/mL |
| CCO/N=C1\CN(c2c(F)cc3c(=O)c(C(=O)O)cn(C4CC4)c3c2F)CC1/C(N)=N\OC (stereo not given) | 0.25 µg/mL (≈ 0.539 µM) | > 128 µg/mL | 0.25 µg/mL (≈ 0.539 µM) | 0.5 µg/mL (≈ 1.08 µM) | 32 µg/mL (≈ 69 µM) | > 128 µg/mL | 0.25 µg/mL (≈ 0.539 µM) | 0.25 µg/mL (≈ 0.539 µM) | > 128 µg/mL | 0.125 µg/mL (≈ 0.27 µM) | > 128 µg/mL | > 128 µg/mL | > 128 µg/mL | 16 µg/mL (≈ 34.5 µM) | 0.125 µg/mL (≈ 0.27 µM) | 0.25 µg/mL (≈ 0.539 µM) | 0.25 µg/mL (≈ 0.539 µM) | > 128 µg/mL | 64 µg/mL (≈ 138 µM) | 8 µg/mL (≈ 17.3 µM) | MIC (Streptococcus pneumoniae [21]): 32 µg/mL (≈ 69 µM); MIC (Pseudomonas aeruginosa [22]): > 128 µg/mL; MIC (Staphylococcus aureus [23]): 0.125 µg/mL (≈ 0.27 µM); MIC (Klebsiella pneumoniae [24]): 0.25 µg/mL (≈ 0.539 µM); MIC (Pseudomonas aeruginosa [25]): 16 µg/mL (≈ 34.5 µM) |
